Laboratory results from ChEMBL document CHEMBL1148771, “Design and synthesis of HIV-1 protease inhibitors incorporating oxazolidinones as P2/P2' ligands in pseudosymmetric dipeptide isosteres” (J Med Chem, 2007).

Legend:
[1] = target: Protease (Human immunodeficiency virus 1, UniProt Q9YQ12); assay: Inhibition of Wild type HIV1 Protease by FRET based assay
[2] = Inhibition of HIV1 Protease M3 variant by FRET based assay; design: species or system Human immunodeficiency virus 1
[3] = Inhibition of HIV1 Protease M2 variant by FRET based assay; design: species or system Human immunodeficiency virus 1
[4] = Inhibition of HIV1 Protease M1 variant by FRET based assay; design: species or system Human immunodeficiency virus 1
[5] = test system: Human immunodeficiency virus 1; assay: Antiviral activity against HIV1 infected MT4 cells by MTT method; assay type: functional, organism-based; conditions: Human immunodeficiency virus 1, MT4
Summary of the method: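 HIV-1 4–3 (100 CCID50) infected MT-4 cells, washed in PBS, seeded at 4 × 10⁴ cells/well in RPMI with 10% FBS. Compound dilutions added in triplicate at 0.5% DMSO final, 5 days at 37 °C, 5% CO₂, mock-infected controls in parallel. MTT added for 4 h, formazan solubilized, absorbance read at 540/690 nm.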

Protease, sequence (Q9YQ12 whole entry): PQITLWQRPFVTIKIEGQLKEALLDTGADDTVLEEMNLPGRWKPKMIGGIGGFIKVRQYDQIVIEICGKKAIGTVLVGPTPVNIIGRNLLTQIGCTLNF

| SMILES | Ki [1] [nM] | Ki [2] [nM] | Ki [3] [nM] | Ki [4] [nM] | EC50 [5] [nM] |
| --- | --- | --- | --- | --- | --- |
| COC(=O)N[C@H](C(=O)N[C@@H](Cc1ccccc1)[C@@H](O)CN(CC(C)C)NC(=O)[C@@H]1CN(c2ccccc2)C(=O)O1)C(C)(C)C | 10.6 |  |  |  |  |
| CC(C)(C)NC(=O)[C@@H]1C[C@@H]2CCCC[C@@H]2CN1C[C@@H](O)[C@H](Cc1ccccc1)NC(=O)[C@H](CC(N)=O)NC(=O)c1ccc2ccccc2n1 |  | 78.4 | 1.03 | 89.5 | 10 |
| COC(=O)N[C@H](C(=O)NN(CC(C)C)C[C@H](O)[C@H](Cc1ccccc1)NC(=O)[C@@H]1CN(c2ccccc2)C(=O)O1)C(C)(C)C | 7 | 549 | 39.2 | 231 |  |
| CC(C)CN(C[C@@H](O)[C@H](Cc1ccccc1)NC(=O)O[C@H]1CCOC1)S(=O)(=O)c1ccc(N)cc1 |  | 1.4 | 0.21 | 0.15 | 40 |
| COC(=O)N[C@H](C(=O)N[C@@H](Cc1ccccc1)[C@@H](O)CN(Cc1ccc(-c2ccccn2)cc1)NC(=O)[C@@H](NC(=O)OC)C(C)(C)C)C(C)(C)C [ATAZANAVIR] |  | 0.49 | 0.009 | 0.33 |  |
| CC(=O)N[C@H](C(=O)N[C@@H](Cc1ccccc1)C[C@H](O)[C@H](Cc1ccccc1)NC(=O)[C@@H]1CN(c2cccc(C(C)=O)c2)C(=O)O1)C(C)C |  | 122 | 1.67 | 82.3 | 620 |
| CC(=O)N[C@H](C(=O)N[C@@H](Cc1ccccc1)C[C@H](O)[C@H](Cc1ccccc1)NC(=O)[C@@H]1CN(c2ccccc2)C(=O)O1)C(C)C |  | 112 | 3.1 | 51.2 | 790 |
| O=C(N[C@@H](Cc1ccccc1)[C@@H](O)CN(Cc1ccc(-c2ccccn2)cc1)NC(=O)[C@@H]1CN(c2ccccc2)C(=O)O1)[C@@H]1CN(c2ccccc2)C(=O)O1 | 300 |  |  |  |  |
| O=C(N[C@@H](Cc1ccccc1)[C@@H](O)C[C@H](Cc1ccccc1)NC(=O)[C@@H]1CN(c2cccc(C(F)(F)F)c2)C(=O)O1)OCc1cccnc1 | 41.1 |  |  |  |  |
| CC(=O)c1ccc(N2C[C@@H](C(=O)N[C@@H](Cc3ccccc3)[C@@H](O)C[C@H](Cc3ccccc3)NC(=O)COc3c(C)cccc3C)OC2=O)cc1 | 39.9 |  |  |  |  |
| Cc1cccc(C)c1OCC(=O)N[C@@H](Cc1ccccc1)[C@@H](O)C[C@H](Cc1ccccc1)NC(=O)[C@@H]1CN(c2cccc(C(F)(F)F)c2)C(=O)O1 | 21.6 |  |  |  |  |
| COC(=O)N[C@H](C(=O)N[C@@H](Cc1ccccc1)C[C@H](O)[C@H](Cc1ccccc1)NC(=O)[C@@H]1CN(c2ccccc2)C(=O)O1)C(C)(C)C | 3.51 | 392 | 14 | 131 | 1030 |
| Cc1cccc(C)c1OCC(=O)N[C@@H](Cc1ccccc1)[C@@H](O)C[C@H](Cc1ccccc1)NC(=O)[C@H]1CN(c2ccccc2)C(=O)O1 | 4730 |  |  |  |  |
| Cc1cccc(C)c1OCC(=O)N[C@@H](Cc1ccccc1)C[C@H](O)[C@H](Cc1ccccc1)NC(=O)[C@@H]1CN(c2ccccc2)C(=O)O1 | 8.05 |  |  |  |  |
| Cc1cccc(C)c1OCC(=O)N[C@@H](Cc1ccccc1)[C@@H](O)C[C@H](Cc1ccccc1)NC(=O)[C@@H]1CN(c2ccccc2)C(=O)O1 | 7.28 | 447 | 18.3 | 364 |  |
| CC(=O)N[C@H](C(=O)N[C@@H](Cc1ccccc1)C[C@H](O)[C@H](Cc1ccccc1)NC(=O)[C@@H]1CN(c2ccc(F)c(F)c2)C(=O)O1)C(C)C | 2.13 | 282 | 3.9 | 168 | 360 |
| CC(=O)c1cccc(N2C[C@@H](C(=O)N[C@@H](Cc3ccccc3)[C@@H](O)CN(Cc3ccc(-c4ccccn4)cc3)NC(=O)[C@@H]3CN(c4cccc(C(C)=O)c4)C(=O)O3)OC2=O)c1 | 1090 |  |  |  |  |
| CC(=O)c1cccc(N2C[C@@H](C(=O)N[C@@H](Cc3ccccc3)[C@@H](O)C[C@H](Cc3ccccc3)NC(=O)COc3c(C)cccc3C)OC2=O)c1 | 35.1 |  |  |  |  |
| CC(C)[C@@H](C(=O)N[C@@H](Cc1ccccc1)C[C@H](O)[C@H](Cc1ccccc1)NC(=O)[C@@H]1CN(c2ccccc2)C(=O)O1)N1CCCNC1=O |  | 185 | 13.9 | 175 | 1210 |
| CC(=O)N[C@H](C(=O)N[C@@H](Cc1ccccc1)C[C@H](O)[C@H](Cc1ccccc1)NC(=O)[C@@H]1CN(c2cccc(C(F)(F)F)c2)C(=O)O1)C(C)C | 2.62 |  |  |  |  |
| O=C(Cc1ccc2c(c1)OCO2)N[C@@H](Cc1ccccc1)[C@@H](O)C[C@H](Cc1ccccc1)NC(=O)[C@@H]1CN(c2ccccc2)C(=O)O1 | 657 |  |  |  |  |
| Cc1cccc(C)c1OCC(=O)N[C@@H](Cc1ccccc1)[C@@H](O)C[C@H](Cc1ccccc1)NC(=O)[C@H](C(C)C)N1CCCNC1=O [LOPINAVIR] |  | 0.9 | 0.04 | 6.1 | 10 |
